Data: ChEMBL document CHEMBL4014346, “Lead Optimization Generates CYP11B1 Inhibitors of Pyridylmethyl Isoxazole Type with Improved Pharmacological Profile for the Treatment of Cushing's Disease” (J Med Chem, 2017)
pIC50: −log10 of the molar value.

Columns and labels:
[1] = Selectivity ratio of IC50 for human CYP11B2 expressed in hamster V79MZ cells to IC50 for human CYP11B1 expressed in hamster V79MZ cells
Procedure, shortened: (§1)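 V79MZ cells expressing recombinant human CYP11B1 or CYP11B2, or rat CYP11B1, incubated with [1,2-³H]-11-deoxycorticosterone (100 nM) and inhibitor over a range of concentrations; ketoconazole as reference.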

[2] = target: T1, Cytochrome P450 11B2, mitochondrial (Homo sapiens, UniProt P19099); assay: Inhibition of human CYP11B2 expressed in hamster V79MZ cells using [1,2-3H]-11-deoxycorticosterone as substrate after 6 hrs by HPLC analysis; assay type: ADME, cell-based; procedure, shortened: as §1
T1 sequence (P19099 whole entry): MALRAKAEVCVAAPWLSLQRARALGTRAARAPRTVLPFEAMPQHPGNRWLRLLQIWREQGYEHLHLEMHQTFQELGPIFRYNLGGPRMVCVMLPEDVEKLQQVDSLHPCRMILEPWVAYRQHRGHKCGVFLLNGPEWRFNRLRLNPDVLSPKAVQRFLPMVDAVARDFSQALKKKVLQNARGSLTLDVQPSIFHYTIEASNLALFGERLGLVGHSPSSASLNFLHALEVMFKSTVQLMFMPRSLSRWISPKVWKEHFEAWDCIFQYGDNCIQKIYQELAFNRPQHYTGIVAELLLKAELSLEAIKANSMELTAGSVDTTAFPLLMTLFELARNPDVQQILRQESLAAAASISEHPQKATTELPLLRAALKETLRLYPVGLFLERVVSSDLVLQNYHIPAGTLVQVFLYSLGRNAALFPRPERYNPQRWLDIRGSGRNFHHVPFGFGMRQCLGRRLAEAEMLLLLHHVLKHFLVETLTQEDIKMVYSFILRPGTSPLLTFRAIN

[3] = target: T2, Cytochrome P450 11B1, mitochondrial (Homo sapiens, UniProt P15538); assay: Inhibition of human CYP11B1 expressed in hamster V79MZ cells using [1,2-3H]-11-deoxycorticosterone as substrate after 6 hrs by HPLC analysis; assay type: cell-based; procedure, shortened: as §1
T2 sequence (P15538 whole entry): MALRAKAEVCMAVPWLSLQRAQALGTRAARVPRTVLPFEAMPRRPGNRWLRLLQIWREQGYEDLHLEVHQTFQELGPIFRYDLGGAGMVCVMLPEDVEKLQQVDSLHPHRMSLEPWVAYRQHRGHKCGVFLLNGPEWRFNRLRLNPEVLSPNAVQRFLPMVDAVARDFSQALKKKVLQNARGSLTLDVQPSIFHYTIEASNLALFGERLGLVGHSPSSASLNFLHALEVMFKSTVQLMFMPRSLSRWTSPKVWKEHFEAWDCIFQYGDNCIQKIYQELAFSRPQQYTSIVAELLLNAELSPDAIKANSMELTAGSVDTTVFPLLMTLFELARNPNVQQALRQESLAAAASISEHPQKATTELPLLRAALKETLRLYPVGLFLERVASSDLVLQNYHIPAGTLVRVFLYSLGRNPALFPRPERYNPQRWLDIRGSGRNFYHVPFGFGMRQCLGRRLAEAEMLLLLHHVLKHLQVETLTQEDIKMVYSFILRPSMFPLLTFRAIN

[4] = Half life in rat liver S9 fractions at 1 uM in presence of NADPH/UDPGA by LC-MS/MS analysis; assay type: ADME, tissue-based
Procedure, shortened: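 Samples taken at 0, 5, 15 and 60 min, stopped with cold acetonitrile containing internal standard. Remaining parent measured by LC-MS/MS.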

[5] = target: T3, Cytochrome P450 11B1, mitochondrial (Rattus norvegicus, UniProt P15393); assay: Inhibition of CYP11B1 in Sprague-Dawley rat adrenal tissue using 11-deoxycorticosterone as substrate after 4 hrs by SPA
T3 sequence (P15393 whole entry): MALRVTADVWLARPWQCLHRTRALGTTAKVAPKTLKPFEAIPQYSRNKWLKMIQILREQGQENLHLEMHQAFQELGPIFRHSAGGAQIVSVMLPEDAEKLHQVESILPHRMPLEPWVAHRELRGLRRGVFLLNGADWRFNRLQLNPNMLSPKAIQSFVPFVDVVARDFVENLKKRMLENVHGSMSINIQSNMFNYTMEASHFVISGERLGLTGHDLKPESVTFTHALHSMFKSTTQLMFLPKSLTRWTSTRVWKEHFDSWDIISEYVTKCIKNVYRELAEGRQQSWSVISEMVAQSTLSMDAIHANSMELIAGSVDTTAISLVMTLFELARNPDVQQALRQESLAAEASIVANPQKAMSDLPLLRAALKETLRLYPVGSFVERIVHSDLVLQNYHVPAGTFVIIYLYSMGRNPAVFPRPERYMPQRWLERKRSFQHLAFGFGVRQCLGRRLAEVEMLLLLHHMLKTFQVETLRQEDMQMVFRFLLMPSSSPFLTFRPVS

| pIC50 [2] | pIC50 [3] | half-life at 1 µM [4] [min] | pIC50 [5] | SMILES | Ratio IC50 [1] |
| --- | --- | --- | --- | --- | --- |
| 6.29 | 6.29 | – | – | Cn1c(Cn2ccnc2)cnc1-c1ccccc1 | 1 |
| 7.55 | 8.40 | – | – | Cc1cncc(Cc2ccc(-c3ccoc3)nc2)c1 | 7 |
| 7.80 | 8.70 | – | – | Cc1cncc(Cc2ccc(-c3cccc(NS(C)(=O)=O)c3)nc2)c1 | 8 |
| 8.10 | 9.00 | – | – | Cc1cncc(Cc2cc(-c3ccccc3)ns2)c1 | 8 |
| 6.76 | 7.24 | – | – | c1ccc(-c2nscc2Cn2ccnc2)cc1 | 3 |
| 6.74 | 7.38 | – | – | Cc1cncc(Cc2ccc(-c3cnn(C)c3)nc2)c1 | 4 |
| 7.49 | 8.40 | – | – | Cc1cncc(Cc2ccc(NC3CC3)nc2)c1 | 8 |
| 6.82 | 7.32 | – | – | Cc1cncc(Cc2csnc2-c2ccccc2)c1 | 3 |
| 5.88 | 6.83 | – | – | c1ccc(-c2cc(Cn3ccnc3)on2)cc1 | 9 |
| 8.22 | 9.00 | – | – | Cc1cncc(Cc2cc(-c3ccccc3)nn2C)c1 | 6 |

The next lines start with the compound.

| SMILES | pIC50 [2] | pIC50 [3] | half-life at 1 µM [4] [min] | pIC50 [5] | Ratio IC50 [1] |
| --- | --- | --- | --- | --- | --- |
| c1ccc(-c2ncc(Cn3ccnc3)s2)cc1 | 6.34 | 7.21 | – | – | 7 |
| c1ccc(-c2ncc(Cn3ccnc3)[se]2)cc1 | 6.18 | 6.98 | – | – | 6 |
| c1ccc(-c2ncc(Cn3ccnc3)o2)cc1 | 6.28 | 6.82 | – | – | 4 |
| Cc1cncc(Cc2ccc(Sc3ccccc3F)nc2)c1 | 7.62 | 8.52 | – | – | 8 |
| c1ccc(-c2cc(Cn3ccnc3)sn2)cc1 | 6.92 | 7.85 | – | – | 9 |
| CC(C)(C(=O)c1cccnc1)c1cccnc1 [METYRAPONE] | – | – | 12 | 5.30 | – |
| Cn1nc(-c2ccccc2)cc1Cn1ccnc1 | 6.67 | 7.24 | – | – | 4 |
| Cc1cncc(Cc2ccc(-c3ccccc3F)nc2)c1 | 7.57 | 8.52 | – | – | 9 |
| Cc1cncc(Cc2cc(-c3ccccc3)n[nH]2)c1 | 6.23 | 6.86 | – | – | 4 |
| Cc1cncc(Cc2ccc(S(=O)(=O)c3ccccc3F)nc2)c1 | 7.77 | 8.70 | – | – | 9 |
| Cc1cncc(Cc2ccc(Sc3ccccc3)nc2)c1 | 7.52 | 8.30 | – | – | 6 |
| Cc1cncc(Cc2cnc(-c3ccccc3)s2)c1 | 7.62 | 8.05 | – | – | 3 |
| Cc1cncc(Cc2cnc(-c3ccccc3)o2)c1 | 6.94 | 7.85 | – | – | 8 |
| Cc1cncc(Cc2ccc(S(=O)(=O)c3ccccc3)nc2)c1 | 6.76 | 7.70 | – | – | 9 |
| Cc1cncc(Cc2ccc(N3CCOCC3)nc2)c1 | 7.05 | 7.66 | – | – | 4 |
| Cc1cncc(Cc2ccc(-c3ccnn3C)nc2)c1 | 7.01 | 7.80 | – | – | 6 |
